Sampled rows, rich in hits. Any-hit rate of the full collection: about 4.9%.
WT yeast gro inh: growth inhibition of WT strain, primary screen, mitochondrial fusion inhibitor project, WT and mutant strains, chemical genetic; 190,000 tested, 2.1% active; AID 1362, 2008; mitochondrial fusion phenotypic screen; inhibition, % at 10 µM; in the data active = inhibition above about 58%; tested in S. cerevisiae
NPY Y2 blocker: NPY-Y2 receptor antagonists, primary screen, cell-based; Neuropeptide Y receptor type 2 (Homo sapiens), P49146; NPY-Y2 expressing cells, antagonist mode; inhibition, % at 2.7 µM; 140,000 tested, 0.99% active; in the data active = inhibition above about 17%;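 also: 0% = vehicle with agonist challenge and 100% = reference antagonist with challenge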
NPY-Y1 antag: NPY-Y1 receptor antagonists, primary screen, cell-based. Neuropeptide Y receptor type 1 (Homo sapiens), P25929. HEK293-CNG Y1 cells, membrane potential fluorescence; NPY at EC95, then isoproterenol. inhibition, % at 3.6 µM. 200,000 tested, 1% active. AID 1040, 2008;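 active = inhibition above the campaign mean inhibition of all tested compounds plus 3 SD, cut at about 20% in these data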;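 also: 0% = DMSO wells given NPY plus isoproterenol and 100% = isoproterenol alone without NPY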
Target sequence (P25929 whole entry, looked up): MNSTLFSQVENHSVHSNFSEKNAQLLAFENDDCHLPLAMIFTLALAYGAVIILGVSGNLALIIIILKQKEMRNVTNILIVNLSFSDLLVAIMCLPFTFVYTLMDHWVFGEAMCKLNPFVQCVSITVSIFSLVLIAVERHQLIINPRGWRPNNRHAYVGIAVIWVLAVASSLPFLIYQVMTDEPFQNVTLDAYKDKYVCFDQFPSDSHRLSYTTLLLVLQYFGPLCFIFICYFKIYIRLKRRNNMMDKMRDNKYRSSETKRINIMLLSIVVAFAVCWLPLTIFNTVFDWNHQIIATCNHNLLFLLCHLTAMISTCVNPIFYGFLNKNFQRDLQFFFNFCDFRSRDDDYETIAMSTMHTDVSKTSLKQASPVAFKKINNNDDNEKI
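Assay system: HEK293 cells with Y1 receptor plus CNG channel | Probe or stimulus: NPY (25 nM), isoproterenol (1 µM), Ro 20-1724 (25 µM) | Timing: Compound incubation 1 h at room temperature, readout 45 min post-stimulation | Measured by: Membrane-potential fluorescent dye readout | Benchmarks: High control isoproterenol alone, low control NPY with isoproterenol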
RAM inhibit: inhibitors of the yeast RAM network, primary screen, dse1pr::URA3 reporter, 5-FOA selection; 190,000 tested, 1.8% active; AID 868, 2007; S. cerevisiae dse1pr::URA3 reporter, 5-FOA growth OD615, 2 d; analog-sensitive cbk1-as2 kinase mutant strain; inhibition, % at 50 µM;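 active = inhibition above a set limit, 3 SD over mean compound inhibition, cut at about 8.4% in these data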;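 also: 0% = DMSO-only wells with no growth and 100% = 10 µM 1-NA-PP1 full growth; inhibition rescues growth on 5-FOA so higher OD means more RAM inhibition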
NPY1 pot ag: NPY-Y1 receptor potentiators or agonists, primary screen, cell-based; activation, % at 3.6 µM; AID 1304, 2008; 220,000 tested, 0.37% active; NPY-Y1 expressing cells, potentiator/agonist activation; in the data active = activation above about 33%, passing the limit was not always enough;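 also: cells stimulated with NPY at EC10 then isoproterenol at EC100; 0% = low agonist plus stimulus and 100% = saturating agonist plus stimulus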
NPY-Y2 PAM-ag: NPY-Y2 potentiators or agonists, primary screen, cell-based; 220,000 tested, 0.45% active; activation, % at 3.6 µM; cells expressing NPY-Y2, potentiator/agonist read-out; in the data active = activation above about 27%;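 also: cells stimulated with NPY near EC25 plus isoproterenol at EC100; 0% = vehicle plus submaximal agonist and 100% = vehicle plus saturating agonist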
Starred values were filed as active, the others as inactive.

How did Cn1c(SCc2ccc(C#N)cc2)nnc1-c1cccc(Cl)c1 do in these assays?
WT yeast gro inh: 3; NPY Y2 blocker: 4; NPY-Y1 antag: 12; RAM inhibit: 1; NPY1 pot ag: 31; NPY-Y2 PAM-ag: -21

Results for CCC(C)NC(=O)c1ccccc1NC(=O)CN(c1cc(C)ccc1OC)S(C)(=O)=O (configuration not stated) ?
WT yeast gro inh: -3; NPY-Y1 antag: -3; RAM inhibit: -1; NPY1 pot ag: -9; NPY-Y2 PAM-ag: 0

How did Cc1ccc(C)c(S(=O)(=O)Nc2ccccc2C(=O)Nc2cc(C)on2)c1 do in these assays?
WT yeast gro inh: 10; NPY Y2 blocker: -1; NPY-Y1 antag: -2; RAM inhibit: 1; NPY1 pot ag: 18; NPY-Y2 PAM-ag: 19

How did O=c1cc2c(nn1Cc1ccccc1Cl)-c1ccccc1CC2 do in these assays?
WT yeast gro inh: 69*; NPY Y2 blocker: 6; NPY-Y1 antag: 4; RAM inhibit: 2; NPY1 pot ag: -32; NPY-Y2 PAM-ag: -14

What do the screens show for `Cc1ccc(-c2cc(C(=O)N3N=C(C(F)F)CC3(O)C(F)F)c3ccccc3n2)cc1C` (configuration not stated)?
WT yeast gro inh: 92*; NPY Y2 blocker: -4; NPY-Y1 antag: -10; RAM inhibit: -1; NPY1 pot ag: 3; NPY-Y2 PAM-ag: 7

Results for Cc1cc(-n2nnc3ccccc32)nc2ccccc12 ?
WT yeast gro inh: -18; NPY Y2 blocker: 6; NPY-Y1 antag: 12; RAM inhibit: 7; NPY1 pot ag: -12; NPY-Y2 PAM-ag: 8

How did Cc1cc(-c2ccccc2)nc(SCC(=O)c2cccc([N+](=O)[O-])c2)n1 do in these assays?
WT yeast gro inh: -8; NPY Y2 blocker: 2; NPY-Y1 antag: 12; RAM inhibit: 11*; NPY1 pot ag: -15; NPY-Y2 PAM-ag: -8

What do the screens show for `Cc1nc2sc(C#N)c(N)c2c2c1CCCC2`?
WT yeast gro inh: 0; NPY Y2 blocker: 25*; NPY-Y1 antag: 22*; RAM inhibit: 3; NPY1 pot ag: -84; NPY-Y2 PAM-ag: -43

Results for O=C(Cc1cccs1)Nc1nnc(COc2ccccc2)s1 ?
NPY Y2 blocker: 1; NPY-Y1 antag: 1; NPY1 pot ag: -10; NPY-Y2 PAM-ag: 11

How did CCN(C(=O)COC(=O)c1cc(-c2ccc(C)o2)nc2ccccc12)C1CCS(=O)(=O)C1 (configuration not stated) do in these assays?
WT yeast gro inh: 1; NPY-Y1 antag: 0; RAM inhibit: 2; NPY1 pot ag: 3; NPY-Y2 PAM-ag: -5

How did CCCCC(=O)Nc1ccc(C(=O)Nc2ccc(S(=O)(=O)N3CCCC3)cc2)cc1 do in these assays?
WT yeast gro inh: 0; NPY Y2 blocker: 5; NPY-Y1 antag: -7; RAM inhibit: 8.6*; NPY1 pot ag: 22; NPY-Y2 PAM-ag: -1

What do the screens show for `Cc1cc([N+](=O)[O-])nn1CC(=O)NCCCn1ccnc1`?
WT yeast gro inh: 12; NPY-Y1 antag: 2; RAM inhibit: 1; NPY1 pot ag: -2; NPY-Y2 PAM-ag: -12

Results for CCOC(=O)c1cc2c(=O)n3ccccc3nc2n(C(C)C)c1=NC(=O)c1c(-c2c(F)cccc2Cl)noc1C ?
WT yeast gro inh: 38; NPY Y2 blocker: 3; NPY-Y1 antag: 1; RAM inhibit: 10*; NPY1 pot ag: -6; NPY-Y2 PAM-ag: -3

What do the screens show for `CCCCCn1c(CN2CCN(c3cccc(Cl)c3)CC2)nc2c1c(=O)[nH]c(=O)n2C`?
WT yeast gro inh: 55; NPY Y2 blocker: 4; NPY-Y1 antag: 9; RAM inhibit: 0; NPY1 pot ag: -15; NPY-Y2 PAM-ag: -5

How did CCOC(=O)C1CCN(CC(=O)Nc2cc(C)nn2-c2nc3ccccc3s2)CC1 do in these assays?
WT yeast gro inh: 74*; NPY Y2 blocker: 2; NPY-Y1 antag: 3; RAM inhibit: 3; NPY1 pot ag: -15; NPY-Y2 PAM-ag: 5
